Assay [1] deals with Serine/threonine-protein kinase PINK1, mitochondrial (Homo sapiens) (UniProt Q9BXM7). In words: Activation of human PINK1 in human HeLa cells overexpressing Parkin assessed as phosphorylation of ubiquitin at serine 65 at 50 uM and measured after 24 hr by Western blot analysis. Type of assay: cell-based. The gist of the method: (§1)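 Parkin-transfected HeLa cells received 50 μM compound for 24 h. They were then either lysed directly or given 10 μM CCCP for 3 h before lysis. Lysates were immunoblotted for Ser65-phosphorylated ubiquitin, OPA1 cleavage and GAPDH. Untreated transfected and untransfected cells served as references.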
On the technique in general: In western blotting, separated proteins are transferred to a membrane and probed.

The test system of assay [2] is HeLa. Briefly: Inhibition of ubiquitin phosphorylation in CCCP stimulated human HeLa cells overexpressing Parkin assessed as reduction in CCCP-induced ubiquitin phosphorylation at serine 65 at 50 uM preincubated for 24 hrs followed by CCCP stimulation for 3 hr by Western blot analysis. Format: cell-based. The settings on record: time 27.0 hrs. The gist of the method: as §1

The test system of assay [3] is HeLa. In words: Induction of mitochondrial membrane depolarization in human HeLa cells overexpressing Parkin assessed as inhibition of CCCP-induced OPA1 cleavage at 50 uM preincubated for 24 hrs followed by CCCP stimulation and measured after 3 hrs by Western blot analysis. The settings on record: time 27.0 hrs. Format: functional, cell-based. In outline: as §1
Assay [4] concerns HeLa. In words: Induction of mitochondrial membrane depolarization in human HeLa cells overexpressing Parkin assessed as inhibition of niclosamide-induced OPA1 cleavage at 50 uM preincubated for 24 hrs followed by niclosamide stimulation and measured after 3 hrs by Western blot analysis. The settings on record: time 27.0 hrs. Type of assay: functional, cell-based.
Assay [5] relates to HeLa. Briefly: Inhibition of CCCP-induced ubiquitin phosphorylation at serine 65 residue in human HeLa cells transfected with YFP-Parkin at 50 uM preincubated for 24 hrs followed by CCCP stimulation and measured after 1 hr hr by Western blot analysis. Type of assay: cell-based. The settings on record: time 25.0 hrs. The gist of the method: (§2)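 YFP-Parkin-transfected HeLa cells were pretreated with 50 μM compound (24 h per legend, 23 h per methods), then given 10 μM CCCP or niclosamide for 1 h. Lysis used AP buffer (Tris pH 7.5, IGEPAL, protease/phosphatase inhibitors). Blots were on PVDF, milk-blocked, primary antibody overnight at 4 °C, HRP detection; probed for pUb, LC3B-I/-II and α-tubulin.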

For assay [6], the system named is HeLa. Briefly: Inhibition of niclosamide-induced ubiquitin phosphorylation at serine 65 residue in human HeLa cells transfected with YFP-Parkin at 50 uM preincubated for 24 hrs followed by niclosamide stimulation and measured after 1 hr hr by Western blot analysis. Type of assay: cell-based. The conditions noted are these: time 25.0 hrs. In outline:
as §2

Assay [7] has as its system HeLa. Briefly: Induction of mitochondrial membrane depolarization in human HeLa cells transfected with YFP-Parkin assessed as prevention of CCCP induced mitochondrial membrane potential loss at 50 uM preincubated for 24 hrs followed by CCCP stimulation and measured after 1 hr by Hoechst 33258 staining based immunofluorescence analysis. Format: functional, cell-based. The settings on record: time 25.0 hrs. In outline: (§3)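 Mitochondrial membrane potential was read in YFP-Parkin HeLa cells pretreated with 50 μM compound for 24 h, then given 10 μM niclosamide or CCCP for 1 h. Medium was replaced with 5 nM TMRM plus Hoechst for 30 min at 37 °C in the dark. After a PBS wash, live cells were imaged by confocal microscopy at 37 °C, 5% CO2.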

Assay [8] has as its system HeLa. Briefly: Induction of mitochondrial membrane depolarization in human HeLa cells transfected with YFP-Parkin assessed as prevention of niclosamide induced mitochondrial membrane potential loss at 50 uM preincubated for 24 hrs followed by niclosamide stimulation and measured after 1 hr by Hoechst 33258 staining based immunofluorescence analysis. Format: functional, cell-based. The conditions noted are these: time 25.0 hrs. The gist of the method: as §3

Assay [9] has as its system HeLa. Briefly: Induction of mitophagy in human HeLa cells transfected with YFP-Parkin assessed as effect on mitochondrial fragmentation at 50 uM incubated for 24 hrs by Hoechst 33258 staining based immunofluorescence analysis. Format: functional, cell-based. In outline: (§4)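 YFP-Parkin-transfected HeLa cells were left untreated or exposed to 50 μM compound alone for 24 h. Cells were PFA-fixed, Triton-permeabilised and immunostained for pSer65-Ub and TOM20 with Hoechst. Confocal imaging assessed mitochondrial fragmentation, YFP-Parkin localisation and ubiquitin phosphorylation.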

Assay [10] has as its system HeLa. In words: Induction of mitophagy in human HeLa cells transfected with YFP-Parkin assessed as effect on Parkin localization at 50 uM incubated for 24 hrs by Hoechst 33258 staining based immunofluorescence analysis. Type of assay: functional, cell-based. The gist of the method: as §4
For assay [11], the system named is HeLa. Briefly: Induction of mitophagy in YFP-Parkin-transfected human HeLa cells assessed as effect on ubiquitin phosphorylation at 50 uM incubated for 24 hrs by Hoechst 33258 staining based immunofluorescence analysis. Type of assay: functional, cell-based. In outline: as §4
The test system of assay [12] is MEF. Briefly: Induction of mitophagy in wild-type PINK1 harboring mouse immortalized MEF cells overexpressing HA-tagged Parkin assessed as increase in mitophagy at 5 uM incubated for 16 hrs by flow cytometry analysis. Format: functional, cell-based. The gist of the method:
(§5)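 Immortalised MEFs from PINK1 WT or KO mito-QC littermate embryos, overexpressing HA-Parkin, were treated for 16 h. Cells were trypsinised, fixed in 3.7% formaldehyde/200 mM HEPES pH 7.0 and analysed by flow cytometry (≥2 × 10^4 cells). Living cells were gated on scatter, and the untreated-condition gate was applied to all conditions. Percent cells undergoing mitophagy was taken from the GFP/mCherry ratio; n = 3, two-way ANOVA with Sidak test.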
In general terms: Flow cytometry measures light scatter and fluorescence of single cells or particles in a stream.

Assay [13] deals with MEF. Briefly: Induction of mitophagy in PINK1 knockout mouse immortalized MEF cells overexpressing HA-tagged Parkin assessed as increase in mitophagy at 5 uM incubated for 16 hrs by flow cytometry analysis. Type of assay: functional, cell-based. In outline: as §5
Assay [14] addresses T1, Serine/threonine-protein kinase Pink1, mitochondrial (Tribolium castaneum) (UniProt D6WMX4).
T1 sequence (whole entry): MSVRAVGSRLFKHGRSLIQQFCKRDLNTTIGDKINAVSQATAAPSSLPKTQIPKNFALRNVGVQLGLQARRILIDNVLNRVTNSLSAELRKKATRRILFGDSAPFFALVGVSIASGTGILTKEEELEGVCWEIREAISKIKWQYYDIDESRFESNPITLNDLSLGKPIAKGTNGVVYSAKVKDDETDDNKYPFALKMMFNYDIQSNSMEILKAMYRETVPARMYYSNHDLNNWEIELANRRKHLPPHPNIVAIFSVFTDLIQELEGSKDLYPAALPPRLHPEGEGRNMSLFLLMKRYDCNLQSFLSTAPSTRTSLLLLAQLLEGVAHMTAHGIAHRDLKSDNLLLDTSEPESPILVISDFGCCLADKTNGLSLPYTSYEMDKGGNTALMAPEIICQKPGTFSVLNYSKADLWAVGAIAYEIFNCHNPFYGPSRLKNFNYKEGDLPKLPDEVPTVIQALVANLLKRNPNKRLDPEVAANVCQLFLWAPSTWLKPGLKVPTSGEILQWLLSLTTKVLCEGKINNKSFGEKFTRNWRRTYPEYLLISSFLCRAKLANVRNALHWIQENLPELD
In words: Inhibition of recombinant Tribolium castaneum PINK1 using human Parkin as substrate assessed as substrate phosphorylation upto 100 uM.

Assay [15] concerns the target T1, Serine/threonine-protein kinase Pink1, mitochondrial (Tribolium castaneum). In words: Inhibition of recombinant Tribolium castaneum PINK1 using human ubiquitin as substrate assessed as substrate phosphorylation upto 100 uM.
Assay [16] deals with HeLa. In words: Inhibition of CCCP-induced ubiquitin phosphorylation at serine 65 residue in human HeLa cells transfected with YFP-Parkin at 50 uM preincubated for 24 hrs followed by CCCP stimulation and measured after 1 hr hr by Hoechst 33258 staining based immunofluorescence analysis. Format: cell-based. The conditions noted are these: time 25.0 hrs. The gist of the method:
(§6)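 YFP-Parkin HeLa cells were pretreated with 50 μM compound for 24 h, then given 10 μM CCCP or niclosamide for 1 h. Cells were fixed in chilled 4% PFA, permeabilised with 0.1% Triton, blocked in BSA, then immunostained overnight at 4 °C for pSer65-Ub and TOM20 with Hoechst. YFP-Parkin was imaged by confocal microscopy (40× oil). pUb mitochondrial localisation was quantified from images.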

Assay [17] relates to HeLa. Briefly: Inhibition of niclosamide-induced ubiquitin phosphorylation at serine 65 residue in human HeLa cells transfected with YFP-Parkin at 50 uM preincubated for 24 hrs followed by niclosamide stimulation and measured after 1 hr hr by Hoechst 33258 staining based immunofluorescence analysis. The settings on record: time 25.0 hrs. Type of assay: cell-based. In outline:
as §6

Structures are written as SMILES. Activity calls are given as the source filed them. No cut-off for these calls is given here.

Chain of Serine/threonine-protein kinase PINK1, mitochondrial (Homo sapiens) (Q9BXM7 whole entry): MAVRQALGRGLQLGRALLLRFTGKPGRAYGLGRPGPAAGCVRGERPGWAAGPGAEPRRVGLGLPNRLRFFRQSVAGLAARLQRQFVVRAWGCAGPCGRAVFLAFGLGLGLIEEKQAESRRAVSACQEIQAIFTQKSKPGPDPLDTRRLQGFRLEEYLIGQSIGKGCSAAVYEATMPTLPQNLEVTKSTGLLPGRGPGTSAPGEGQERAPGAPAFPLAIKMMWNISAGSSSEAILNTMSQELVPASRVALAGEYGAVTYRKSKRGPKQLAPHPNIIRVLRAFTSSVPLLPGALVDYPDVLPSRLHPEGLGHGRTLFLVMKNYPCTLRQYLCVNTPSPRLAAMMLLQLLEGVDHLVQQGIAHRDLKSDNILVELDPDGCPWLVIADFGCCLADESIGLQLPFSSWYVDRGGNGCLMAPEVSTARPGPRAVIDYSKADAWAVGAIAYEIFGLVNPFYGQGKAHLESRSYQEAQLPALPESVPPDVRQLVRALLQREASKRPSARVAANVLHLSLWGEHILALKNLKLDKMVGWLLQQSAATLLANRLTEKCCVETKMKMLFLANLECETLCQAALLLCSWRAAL

On to `OC[C@H]1O[C@@H](n2cnc3c(NCc4ccco4)ncnc32)[C@H](O)[C@@H]1O`, for which the outcome (in assay [1]; in the assay on HeLa [7]; with HeLa [8]; with HeLa [9]; in the assay on HeLa [10]; in the assay on HeLa [11]) was inactive. For the same molecule, the outcome with MEF [13] was inactive. Besides, the inhibition result in the assay with HeLa [2], with HeLa [5], in the assay on HeLa [6], with HeLa [16] and in the assay on HeLa [17] was “Active” throughout. Besides, the inhibition result (with HeLa [3]; in the assay on HeLa [4]; in assay [14]; in assay [15]) was “inactive” in each case. Moreover, the result in the assay with MEF [12] was Active.

These data come from ChEMBL document CHEMBL5352504, “PINK1-Dependent Mitophagy Inhibits Elevated Ubiquitin Phosphorylation Caused by Mitochondrial Damage” (J Med Chem, 2023).
